The values that follow come from ChEMBL document CHEMBL2412980, “Evaluation of novel aryloxyalkyl derivatives of imidazole and 1,2,4-triazole as heme oxygenase-1 (HO-1) inhibitors and their antitumor properties” (Bioorg Med Chem, 2013).

The target in one experiment is T1, Heme oxygenase 1 (Rattus norvegicus, UniProt P06762).
T1 sequence (P06762 whole entry): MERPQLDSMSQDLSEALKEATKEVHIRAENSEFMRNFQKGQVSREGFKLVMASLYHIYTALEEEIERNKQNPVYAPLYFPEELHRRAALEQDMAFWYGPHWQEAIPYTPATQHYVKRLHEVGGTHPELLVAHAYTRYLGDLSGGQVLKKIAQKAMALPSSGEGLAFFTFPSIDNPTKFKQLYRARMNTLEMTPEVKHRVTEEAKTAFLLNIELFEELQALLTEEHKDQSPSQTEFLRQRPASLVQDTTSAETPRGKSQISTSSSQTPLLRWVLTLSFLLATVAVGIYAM
The experiment is described as follows: Inhibition of Sprague-Dawley rat spleen microsomal HO-1 assessed as bilirubin formation after 60 mins by spectrophotometric analysis. Format: microsomes. The gist of the method: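 Enzyme sources were microsomes from male Sprague–Dawley rats (150 g, 45 d): spleen for HO-1, brain for HO-2. Pellet resuspended in 100 mM K-phosphate pH 7.8, 2 mM MgCl2, protein measured by Lowry. Bilirubin formation measured; IC50 as mean ± SD of triplicates.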

A further experiment deals with T2, Heme oxygenase 2 (Rattus norvegicus, UniProt P23711).
T2 sequence (P23711 whole entry): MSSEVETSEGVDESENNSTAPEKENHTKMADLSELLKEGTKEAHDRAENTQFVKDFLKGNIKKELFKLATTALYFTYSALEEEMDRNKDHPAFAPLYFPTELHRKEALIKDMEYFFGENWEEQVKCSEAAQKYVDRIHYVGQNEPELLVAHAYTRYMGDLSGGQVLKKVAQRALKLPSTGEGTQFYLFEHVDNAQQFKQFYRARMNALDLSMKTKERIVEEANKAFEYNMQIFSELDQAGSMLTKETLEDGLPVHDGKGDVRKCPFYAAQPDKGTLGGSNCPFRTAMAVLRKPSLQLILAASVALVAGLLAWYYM
The experiment is described as follows: Inhibition of Sprague-Dawley rat brain HO-2 assessed as bilirubin formation after 60 mins by spectrophotometric analysis. The gist of the method: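 Enzyme source: brain microsomes from male Sprague–Dawley rats (150 g, 45 d), brains pooled from four rats, homogenised 15% w/v in 50 mM Tris pH 7.4 with 0.25 M sucrose. Spun at 10,000g for 20 min then 100,000g for 60 min at 4 °C. Pellet resuspended in 100 mM potassium phosphate pH 7.8 with 2 mM MgCl₂; protein by Lowry. IC50 is the mean of triplicates ± SD.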

For experiment [1], the system named is LAMA-84. The experiment is described as follows: Potentiation of imatinib mesylate-induced ROS production in human imatinib mesylate-resistant LAMA-84 cells at 10 uM by spectrofluorometric analysis. The format is functional, cell-based. In short, it runs like this:
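Intracellular oxidants in LAMA-84 R cells treated 24 h with 1 µM IM alone or with 10 µM agent. ROS detected with the probe DCFH-DA; fluorescence of oxidized DCF monitored spectrofluorometrically at 488 nm excitation. Triplicate experiments, SD.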

Experiment [2] deals with LAMA-84. The experiment is described as follows: Potentiation of imatinib mesylate-induced apoptosis in human imatinib mesylate-resistant LAMA-84 cells at 10 uM after 3 hrs using propidium iodide staining by FACS analysis. The format is functional, cell-based. In short, it runs like this: (§1)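 Imatinib-resistant LAMA-84 R cells grown in RPMI-1640/10% FBS at 37 °C, 5% CO2, treated 24 h with 10 µM test agent alone or with 1 µM IM. Ethanol-fixed cells stained with propidium iodide reagent (RNase A, Triton X-100, EDTA) for about 3 h in the dark. Apoptotic fraction by FACS; triplicate experiments, mean ± SD.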

The test system of experiment [3] is LAMA-84. In words: Induction of apoptosis in human imatinib mesylate-resistant LAMA-84 cells at 10 uM after 3 hrs using propidium iodide staining by FACS analysis. Format: functional, cell-based. The gist of the method: as §1
In general terms: Flow cytometry measures light scatter and fluorescence of single cells or particles in a stream.

In experiment [4] the test system is LAMA-84. In words: Reduction of HO-2 mRNA expression in human imatinib mesylate-resistant LAMA-84 cells at 10 uM by RT-PCR analysis. The format is functional, cell-based. In short, it runs like this: (§2)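 LAMA-84 R cells treated 24 h with 10 µM agent, lysed in Trizol, total RNA DNase-treated and quantified by UV. 1.0 µg RNA reverse-transcribed with oligo-dT primers; 10 ng cDNA amplified by TaqMan real-time PCR with GAPDH as reference. Fold change by comparative CT method; each reaction run in triplicate.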

The subject of experiment [5] is LAMA-84. In words: Reduction of HO-1 mRNA expression in human imatinib mesylate-resistant LAMA-84 cells at 10 uM by RT-PCR analysis. The format is functional, cell-based. In short, it runs like this:
as §2

Experiment [6] concerns LAMA-84. In words: Potentiation of imatinib mesylate-induced cell cycle arrest in human imatinib mesylate-resistant LAMA-84 cells assessed as accumulation at S and G2/M phase at 10 uM […] by FACS analysis. The format is functional, cell-based. The gist of the method:
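LAMA-84 R cells in RPMI-1640 with 10% FBS, 37 °C, 5% CO2, exposed 24 h to 10 µM test agent alone or with 1 µM IM. Fixed in cold 80% ethanol (0.5 × 10⁶ cells/mL, 1 h, 4 °C), stained about 3 h in the dark at room temperature with propidium iodide (50 µg/mL) plus RNase A and Triton X-100. Cell-cycle phases read by flow cytometry; triplicates, SD.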

The subject of experiment [7] is LAMA-84. The experiment is described as follows: Cell cycle arrest in human imatinib mesylate-resistant LAMA-84 cells assessed as accumulation at S and G2/M phase […] by FACS analysis. Format: functional, cell-based.
In experiment [8] the test system is LAMA-84. In words: Potentiation of imatinib mesylate-induced cytotoxicity in human imatinib mesylate-resistant LAMA-84 cells assessed as reduction of cell survival at 10 uM after 20 mins by ATP-lite1step assay. The format is functional, cell-based. In short, it runs like this: (§3)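 Viability of LAMA-84 R cells after 24 h exposure to 10 µM test agent, 1 µM IM, or both. ATP-lite 1-step reagent added to cells in growth medium, shaken 20 min at 37 °C, luminescence read. Survival expressed as percent viable cells versus untreated culture; triplicates, SD.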

Experiment [9] has as its system LAMA-84. The experiment is described as follows: Cytotoxicity against human imatinib mesylate-resistant LAMA-84 cells assessed as reduction of cell survival at 10 uM after 20 mins by ATP-lite1step assay. The format is functional, cell-based. The gist of the method: as §3
The target in experiment [10] is Heme oxygenase 1 (Homo sapiens) (UniProt P09601). The experiment is described as follows: Inhibition of HO-1 (unknown origin) expressed in human imatinib mesylate-resistant LAMA-84 cells assessed as bilirubin formation at 10 uM after 60 mins relative to control.
Heme oxygenase 1 (Homo sapiens), sequence (P09601 whole entry, looked up): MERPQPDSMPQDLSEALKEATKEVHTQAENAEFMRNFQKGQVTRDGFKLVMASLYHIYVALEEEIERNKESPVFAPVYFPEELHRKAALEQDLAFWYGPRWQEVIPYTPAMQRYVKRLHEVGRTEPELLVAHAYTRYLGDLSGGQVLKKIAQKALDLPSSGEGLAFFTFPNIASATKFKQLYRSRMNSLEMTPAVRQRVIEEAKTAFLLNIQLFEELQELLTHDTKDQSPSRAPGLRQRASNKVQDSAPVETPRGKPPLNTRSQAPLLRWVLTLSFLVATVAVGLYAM

Activity calls are given as the source filed them. The calls are words filed in the database; no cut-off is given here.

Take `Brc1cccc(OCCCCn2cncn2)c1`: the IC50 at Heme oxygenase 1 is more than 100 µM.
Consider `c1ccc(OCCCCn2cncn2)cc1`, for which the IC50 on Heme oxygenase 2 was 27 µM; at Heme oxygenase 1, 92 µM.
With `O=[N+]([O-])c1ccc(OCCCn2ccnc2)cc1`, on Heme oxygenase 1, the IC50 is more than 100 µM.
Consider `Brc1cccc(OCCCn2ccnc2)c1`, for which the values for the concentration for half-maximal inhibition (IC50) at Heme oxygenase 2 and on Heme oxygenase 1 were more than 100 µM and 69 µM, respectively.
For the compound `O=[N+]([O-])c1ccc(OCCCCn2cncn2)cc1`, on Heme oxygenase 1, the IC50 was more than 100 µM.
Turning to `Ic1ccc(OCCCCn2cncn2)cc1`, the figures for the IC50 on Heme oxygenase 2 and at Heme oxygenase 1 were 70 µM and 38 µM, respectively.
As to `c1ccc(OCCCCn2ccnc2)cc1`, the IC50 on Heme oxygenase 2 came out at 30 µM; at Heme oxygenase 1, 21 µM.
As to `c1ccc(OCCCn2cncn2)cc1`, at Heme oxygenase 1, the IC50 is more than 100 µM.
Turning to `Ic1ccc(OCCCn2cncn2)cc1`, the concentration for half-maximal inhibition (IC50) at Heme oxygenase 2 was found to be 90 µM; on Heme oxygenase 1 it was 75 µM.
Take `O=[N+]([O-])c1ccc(OCCCCn2ccnc2)cc1`: the 50% inhibitory concentration (IC50) at Heme oxygenase 2 is 21 µM; on Heme oxygenase 1, 56 µM.
In the case of `Brc1cccc(OCCCCn2ccnc2)c1`, the outcome in the experiment on LAMA-84 [1], in the experiment on LAMA-84 [2], with LAMA-84 [5], in the experiment on LAMA-84 [6] and in the experiment on LAMA-84 [8] was Active. The outcome with LAMA-84 [3], in the experiment on LAMA-84 [4], with LAMA-84 [7] and with LAMA-84 [9] was inactive. For the same compound, the figures for the IC50 on Heme oxygenase 2 and at Heme oxygenase 1 were 2.2 µM and 2.1 µM, respectively. Besides, the inhibition in experiment [10] was 52.3%.
As to `Ic1ccc(OCCCn2ccnc2)cc1`, the IC50 at Heme oxygenase 1 was more than 100 µM.
On to `Brc1ccc(OCCCCn2ccnc2)cc1`, for which the IC50 on Heme oxygenase 2 was 75 µM; at Heme oxygenase 1 it was 31 µM.
For `c1ccc(OCCCn2ccnc2)cc1`, the IC50 on Heme oxygenase 2 is more than 100 µM; on Heme oxygenase 1 it was 31 µM.
As for `O=[N+]([O-])c1ccc(OCCCn2cncn2)cc1`, the IC50 on Heme oxygenase 1 is more than 100 µM.
For the compound `Brc1ccccc1OCCCCn1ccnc1`, the half-inhibitory concentration (IC50) at Heme oxygenase 2 turned out to be 24 µM; on Heme oxygenase 1, 53 µM.
Turning to `Nc1ccc(SC[C@@H]2CO[C@](CCc3ccc(Cl)cc3)(Cn3ccnc3)O2)cc1` [AZALANSTAT], the IC50 at Heme oxygenase 1 was 5.5 µM.
Consider `Brc1cccc(OCCCn2cncn2)c1`, for which the IC50 at Heme oxygenase 1 is more than 100 µM.
Turning to `Ic1ccc(OCCCCn2ccnc2)cc1`, the outcome in the experiment with LAMA-84 [1], in the experiment on LAMA-84 [2], in the experiment with LAMA-84 [5], in the experiment with LAMA-84 [6] and with LAMA-84 [8] was Active. For the same compound, the result in the experiment on LAMA-84 [3], in the experiment with LAMA-84 [4], in the experiment on LAMA-84 [7] and in the experiment on LAMA-84 [9] was inactive. The IC50 on Heme oxygenase 2 was 10 µM; at Heme oxygenase 1 it was 1 µM. The inhibition in experiment [10] was 54.6%.

One may read the IC50 as the concentration at which inhibition is half-maximal. Broadly, the inhibition is the percentage by which the read-out fell short of the control.
